# Screening results deposited in PubChem BioAssay by several laboratories.
# Rows were chosen to be rich in hits. Some 9.6% of all compounds tested hit in one or more screens of this group.
# PTEN del growth = PTEN-deleted cell growth suppression. viability, % at 10 µM. HCT116 PTEN-null viability, CellTiter-Glo, 60 h; hits give low values. AID 827. 1.2% of 140,000 active;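 active = viability at or below a set limit, 4 SD under the median of all tested compounds, cut at about 3.7% in these data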;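 note: PTEN knockout HCT116 line with beta catenin targeted HCT116 as companion control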
# HCT116 bCat-KO = beta-catenin-lacking colon tumor cell growth suppression. AID 818. HCT116 beta-catenin knockout viability, CellTiter-Glo, 60 h; hits give low values. 1.5% of 140,000 active. viability, % at 10 µM;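 active = viability at or under a set limit, the compound median less 4 SD, cut at about 6% in these data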;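 note: 0% = Hyamine 1622 control at 20 µM and 100% = untreated cell control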
# Lmaj promast = reduces viability of Leishmania major promastigotes; 9% of 200,000 active; resazurin fluorescence viability; inhibition, % at 10 µM; in the data active = inhibition above about 50%;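 note: promastigotes grown with compound for 44 hours at 28 °C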
# TNAP inh hi DEA = TNAP (human) inhibition, high acceptor | inhibition, % at 20 µM | 0.03% of 200,000 active | P05186 | purified TNAP, CDP-star luminescence, 1 M DEA;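 active = over 50% inhibition of tissue-nonspecific alkaline phosphatase at 20 µM in the single-dose screen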;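 note: plate controls were DMSO wells for no effect and EDTA-quenched wells as full inhibition for full effect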
# Target sequence (P05186 whole entry, looked up): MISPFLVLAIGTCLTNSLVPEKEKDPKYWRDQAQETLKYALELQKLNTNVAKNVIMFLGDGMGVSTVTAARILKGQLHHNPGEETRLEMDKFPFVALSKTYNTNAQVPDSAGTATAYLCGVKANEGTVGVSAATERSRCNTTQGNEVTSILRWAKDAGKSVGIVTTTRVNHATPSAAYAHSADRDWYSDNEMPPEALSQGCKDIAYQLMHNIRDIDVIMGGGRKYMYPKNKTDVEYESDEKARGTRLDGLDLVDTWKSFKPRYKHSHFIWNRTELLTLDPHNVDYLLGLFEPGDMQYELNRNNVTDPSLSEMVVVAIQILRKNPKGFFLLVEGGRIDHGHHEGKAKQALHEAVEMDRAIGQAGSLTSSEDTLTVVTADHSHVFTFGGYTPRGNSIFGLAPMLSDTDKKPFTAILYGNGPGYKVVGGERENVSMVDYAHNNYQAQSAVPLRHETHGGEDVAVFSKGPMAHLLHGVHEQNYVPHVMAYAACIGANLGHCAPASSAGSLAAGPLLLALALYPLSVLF
# TNAP inh no acc = inhibitors of human TNAP without phosphate acceptor. P05186. purified TNAP, CDP-star luminescence, 30 min. inhibition, % at 20 µM. 0.26% of 200,000 active. AID 1012;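 active = tissue-nonspecific alkaline phosphatase inhibition above about 50% at 20 µM in the single-dose screen, limit read from the data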;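 note: 0% = DMSO negative control and 100% = EDTA positive control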
# TNAP act hiacc = increases human TNAP activity under high phosphate acceptor concentration; P05186; 200,000 tested, under 10 active; purified TNAP, CDP-star luminescence, 1 M DEA, 30 min; hits give high values; 0 = EDTA background, 1 = DMSO-only activity; activation factor at 20 µM;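 active = activation factor at least 2 at 20 µM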
#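 Dosing: 20 µM single point. System: human TNAP. Amount: TNAP 1/800 final. Incubation: 30 min, room temperature. Read-out: TNAP activation factor scaled between EDTA and DMSO control wells. Signal: luminescence from CDP-star hydrolysis. Medium: 1 M DEA, pH 9.8, Mg2+, Zn2+. Control set: EDTA negative control, DMSO positive control.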
# * = called active by the depositor; · = no result given.
SMILES,PTEN del growth,HCT116 bCat-KO,Lmaj promast,TNAP inh hi DEA,TNAP inh no acc,TNAP act hiacc
O=C(Cc1ccccc1)c1nnc(-c2ccccc2)o1,·,·,-3,-1,-4,1
CC(C)Cn1c(N)c(C(=O)COC(=O)c2cc(-c3ccco3)nc3ccccc23)c(=O)n(C)c1=O,71,78,77*,2,-3,1
Cc1cccc(CN(C(=S)Nc2c(C)cccc2C)c2cccnc2)c1,·,·,87*,-3,-7,1
COc1ccc(CC2(CO)CCN(Cc3cnn(-c4ccccc4)c3)CC2)cc1,·,·,87*,-3,-5,1
CN1CCN(C(=S)c2ccc([N+](=O)[O-])cc2)CC1,100,95,66*,3,-7,1
O=C1CC(/C=C/c2cccnc2)=Nc2ccccc2N1,·,·,65*,-5,-6,1.1
COc1ccc(S(=O)(=O)N2CCN(Cc3ccc(Cl)cc3)CC2)cc1,88,81,51*,-2,1,1
Cc1nn2c(NCCCN(C)C)c3c(nc2c1-c1ccccc1)CCC3,1.7*,2.4*,100*,-6,5,1.1
Nc1c(S(=O)(=O)c2cccs2)c2nc3ccccc3nc2n1CCc1ccccc1,19,29,76*,-3,-7,1
CCC(C(=O)OCC(=O)Nc1ccc(Cl)c(S(=O)(=O)N(C)C)c1)c1ccccc1 (stereo not given),89,85,62*,-6,9,1.1
O=C(COc1ccc(S(=O)(=O)NC2CCCCC2)cc1)N1CCN(c2ccc(F)cc2)CC1,79,81,16,-2,-11,1
CC1CCN(CC(=O)N2CCCc3c2c(=O)oc2ccc(OCc4ccccc4)cc32)CC1,17,9,34,2,-9,1
COc1cc(NC(=O)[C@@H](NC(=O)c2ccco2)C(C)C)c(OC)cc1NC(=O)c1ccccc1,·,·,5,-4,-11,1
CCOc1ccc(NC(=O)c2cc(F)c(F)cc2Cl)cc1OCC,·,·,-1,-4,-6,1
COc1ccc(C=O)cc1Cn1c(C)cc(C)c(C#N)c1=O,·,·,12,2,1,1
O=C1c2ccccc2C(=O)N1Cc1ccccn1,·,·,-15,-4,-8,1
OCCC1CN(C2CCN(c3ccccc3F)CC2)CCN1Cc1ccccc1 (stereo not given),·,·,80*,-5,-8,1
O=S(=O)(c1ccccc1)N1CCN=C1SCc1ccccc1Cl,·,·,16,-6,-10,1.1
Cc1cc(N2CCOCC2)nc2ccc(NC(=S)N3CCCCC3C)cc12 (stereo not given),·,·,85*,-1,1,1
CCCS(=O)(=O)Nc1ccc(-c2ccc3nnc(C)n3n2)cc1,·,·,-6,-1,1,1
Cc1cccc(C)c1Nc1c(-c2ccsc2)nc2ncccn12,83,77,80*,-2,3,1
O=C1c2ccccc2NC(c2ccc(O)cc2)N1Cc1ccco1 (stereo not given),96,103,-6,-1,-5,1
COc1ccccc1Cn1c(=O)c2ccccc2n2c(Sc3ncnc4sccc34)nnc12,5,9,89*,0,-11,1
CC1=CC=CC2=NC(=O)CC(C)(C(=O)N(CC(=O)NC3CCCC3)c3ccccc3C)N12 (stereo not given),104,97,80*,-3,-7,1
COc1cccc(/C=N/NC(=O)c2cccc([N+](=O)[O-])c2)c1OS(=O)(=O)c1ccccc1,69,76,100*,-1,-4,1
SMILES,PTEN del growth,HCT116 bCat-KO,Lmaj promast,TNAP inh hi DEA,TNAP inh no acc,TNAP act hiacc
CC(OC(=O)c1ccccc1NS(=O)(=O)c1cccc(N)c1)C(=O)N(C)Cc1ccccc1 (stereo not given),87,84,82*,0,-16,1
C=C(C)C1CC=C(C)/C(=N/NC(=O)c2cccs2)C1 (stereo not given),84,87,23,1,-2,1
O=C(Nc1ccc(N2CCCC2)c(Cl)c1)c1cccnc1,95,92,68*,-2,-6,1
S=C(NC1CCCCC1)N1CCN(Cc2ccccc2)CC1,82,82,2,-6,-8,1.1
O=C1NC(=S)N(C(=O)c2ccc(F)cc2)/C1=C/c1ccccc1,1.7*,12,0,15,8,0.9
COC(=O)c1c(NC(=O)CSc2nc3ccccc3c(=O)n2Cc2ccco2)sc(C)c1C,61,41,14,2,-14,1
O=S(=O)(c1ccccc1)N1CCN=C1SCc1ccc(Cl)c(Cl)c1,60,73,51*,3,-5,1
Cc1noc(C)c1COc1ccc(CC(=O)NCc2ccccc2)cc1,·,·,7,-2,0,1
O=C(c1ccc(-c2ccccc2)c(F)c1)C1CCCN(C(=O)c2cncs2)C1 (stereo not given),·,·,35,-5,-1,1
COc1ccc(C(=O)NN=C(Cc2ccccc2)Cc2ccccc2)cc1OC,79,80,51*,0,-7,1
O=C1c2[nH]nc(-c3ccccc3O)c2C(c2ccccc2F)N1Cc1ccco1 (stereo not given),28,43,100*,-6,-131,1.1
CCOC(=O)c1[nH]c2ccc(OC)cc2c1NC(=S)N1CCN(c2ccccc2)CC1,21,49,77*,-3,-4,1
CC(Oc1ccc(Br)cc1)c1nc2c3ccccc3nc(=S)n2[nH]1 (stereo not given),·,·,0,-1,-5,1
Cc1ccc2nc(NNC(=O)c3ccc(S(=O)(=O)N4CCc5ccccc5C4)cc3)sc2c1,6,3.8*,100*,9,-13,0.9
CCOc1ccc(S(=O)(=O)NCc2ccc(C)cc2)c2cccnc12,104,86,98*,-4,-4,1
Cc1noc(C)c1S(=O)(=O)N1CCC(C(=O)NCCN2CCC(C)CC2)CC1,97,89,18,-2,-6,1
O=C1c2ccccc2C(O)N1Cc1cccs1 (stereo not given),·,·,-1,-2,-8,1
CCN1CCCC1CNC(=O)c1ccc(N2CCOCC2)c(NS(=O)(=O)c2ccc(OC)cc2)c1 (stereo not given),·,·,10,2,-9,1
Cc1ccc(C(=O)Nc2ccc3c(c2)CCC3)cc1S(=O)(=O)N1CCOCC1,·,·,24,-6,3,1.1
N#Cc1ccc(C(=O)Nc2nnc(-c3cccs3)o2)cc1,·,·,98*,-8,-30,1.1
CCN(CCn1cccn1)Cc1ccccc1OCC(O)CN1CCc2ccccc2C1 (stereo not given),·,·,12,-6,-8,1.1
